Measurements from different studies.
Protocols differ between the studies behind these lines. pEC50, pIC50: −log10 of the molar value. Converted amounts (≈) assume the structure as drawn.

SMILES	tested on	assay	system	conditions	quantity	result
COc1c(C)c2c(c(O)c1C/C=C(\C)CCC(=O)O)C(=O)OC2	Enterovirus B	viral replication, inhibitor	Vero, B4		pEC50	< 4.00
COC(=O)c1cc(-c2cccc(NC(=S)Nc3ccccc3Cl)c2)on1	Acinetobacter baumannii	microbial growth, broth dilution	BAA1605		MIC	> 64 µg/mL
C1COCCN1.COc1ccc(/C=C\c2cc(I)c(OC)c(I)c2)cc1OP(=O)(O)O	BXPC-3	cell growth or viability, SRB		48 h	GI50	0.35 µg/mL
COC(=O)c1cc(-c2cccc(NC(=O)Nc3ccc(C(F)(F)F)cc3)c2)on1	Acinetobacter baumannii	microbial growth, broth dilution	BAA1605		MIC	> 64 µg/mL
C=C1CC[C@H](O)C/C1=C/C=C1\CCC[C@]2(C)[C@@H]([C@H](C)CCCC(C)C)CC[C@@H]12	Hepatitis C virus	viral replication, inhibitor, luciferase	GETYPE2A	5 days, replicon	pEC50	5.07
CO[C@H]1/C=C/O[C@@]2(C)Oc3c(C)c(O)c4c(O)c(c(/C=N/N5CCN(C)CC5)c(O)c4c3C2=O)NC(=O)/C(C)=C\C=C\[C@H](C)[C@H](O)[C@@H](C)[C@@H](O)[C@@H](C)[C@H](OC(C)=O)[C@@H]1C	Mycobacterium kansasii	microbial growth		6 days	MIC	< 0.78 µM
N#CC(C#N)=NNc1cccc(Cl)c1	human Hepatocyte	cell growth or viability			pIC50	5.32
COc1ccc(/C=C\c2cc(F)c(OC)c(OC)c2)cc1O	BXPC-3	cell growth or viability, SRB		48 h	GI50	0.745 µg/mL (≈ 2.45 µM)
CN[C@@H]1[C@H](O)[C@H](NC)[C@H]2O[C@@]3(O)C(=O)C[C@@H](C)O[C@H]3O[C@@H]2[C@H]1O	Proteus mirabilis	microbial growth, broth dilution	ATCC25933		MIC	> 200 µg/mL
COc1ccc2[nH]cc(CCNc3nccc(Nc4cccc5c4ccn5C)n3)c2c1	BXPC-3	cell growth or viability, fluorescence		72 h	pIC50	8.10
COc1cccc2c1C(=O)c1c(O)c3c(c(O)c1C2=O)C[C@@](O)(C(=O)CO)C[C@@H]3O[C@H]1C[C@H](N)[C@H](O)[C@H](C)O1	SK-MEL	cell growth or viability		48 h	IC50	1.1 µg/mL
Cl.O[C@]12C=C(c3nccc4c3[nH]c3ccccc34)[C@@H]3CCN(CCCC/C=C\CC1)C[C@@]31C[C@@H]3/C=C\CCCCN3[C@H]12	SK-MEL	cell growth or viability, neutral red		48 h	IC50	0.57 µg/mL
Cc1ccc(-c2nc3ccc(C)cn3c2CC(=O)N(C)C)cc1	Mycobacterium kansasii	microbial growth		6 days	MIC	> 50 µM
COC(=O)c1cc(-c2cccc(NC(=S)NC3CCCCC3)c2)on1	Acinetobacter baumannii	microbial growth, broth dilution	BAA1605		MIC	> 64 µg/mL
CC1CC(C)(C)CC2(C1)SC(C)C(=O)N2NC(=O)c1[nH]c2ccc(Cl)cc2c1-c1ccccc1 (stereo not shown)	Enterovirus B	viral replication, inhibitor	Vero, B4		pEC50	< 4.00
Cl.Oc1cccc2c1[nH]c1c(C3=CC4(O)CC/C=C\CCCCN5CCC3C3(CC6/C=C\CCCCN6C43)C5)nccc12 (single isomer, unassigned; (+))	SK-MEL	cell growth or viability, neutral red		48 h	IC50	0.78 µg/mL
